In brackets after ≈: the same amount, converted by molar mass.
Key:
[1] = system: Klebsiella pneumoniae; test: Antibacterial activity against Klebsiella pneumoniae HK11750/08 clinical isolate after 48 hrs by microdilution assay; type: functional; details: HK11750/08, 48 h
[2] = system: Escherichia coli; test: Antibacterial activity against Escherichia coli ATCC 8739 after 48 hrs by microdilution assay; type: functional; details: ATCC 8739, 48 h
Summary of the method: (§1)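 Broth microdilution in Mueller-Hinton medium buffered to pH 7.4 (±0.2), with DMSO as diluent at no more than 2% final. Compounds were tested as 2-fold serial dilutions from 2000 to 0.488 µmol/l. The inoculum was 0.5 McFarland (1.5×10^8 cfu/ml). Plates were held at 37 °C and read visually at 24 and 48 h. MIC was taken as 95% growth inhibition versus control, determined twice in duplicate.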

[3] = system: Staphylococcus epidermidis; test: Antibacterial activity against Staphylococcus epidermidis HK6966/08 clinical isolate after 24 hrs by microdilution assay; type: functional; details: HK6966/08, 24 h
[4] = system: Pseudomonas aeruginosa; test: Antibacterial activity against Pseudomonas aeruginosa ATCC 9027 after 24 hrs by microdilution assay; type: functional; details: ATCC 9027, 24 h; summary of the method: as §1
[5] = system: Staphylococcus epidermidis; test: Antibacterial activity against Staphylococcus epidermidis HK6966/08 clinical isolate after 48 hrs by microdilution assay; type: functional; details: HK6966/08, 48 h
[6] = system: TERT-RPE1; test: Induction of apoptosis in human RPE1 cells assessed as caspase 3/7 activity after 24 hrs by caspase-glo luminescent assay; type: cell-based; details: RPE-1, 24 h
Summary of the method: (§2)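 Cells were seeded at 500 per well in their growth media and exposed to 12 concentrations from 40 µM to 1 nM, delivered from DMSO, in triplicate. After 24 h, caspase-3/7 activity was read by Caspase-Glo luminescence. Data were normalized and ED50 was fitted by variable-slope nonlinear regression.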

[7] = system: Staphylococcus aureus; test: Antibacterial activity against Staphylococcus aureus ATCC 6538 after 48 hrs by microdilution assay; type: functional; details: ATCC 6538, 48 h
[8] = system: Klebsiella pneumoniae; test: Antibacterial activity against Klebsiella pneumoniae HK14368/08 clinical isolate after 48 hrs by microdilution assay; type: functional; details: HK14368/08, 48 h
[9] = system: Staphylococcus aureus; test: Antibacterial activity against methicillin-resistant Staphylococcus aureus HK5996/08 clinical isolate after 24 hrs by microdilution assay; type: functional; details: HK5996/08, 24 h
[10] = system: TERT-RPE1; test: Cytotoxicity against human RPE1 cells assessed as reduction in cell viability after 48 hrs by ATPlite-based luminescent assay; details: RPE-1, 48 h
Summary of the method: (§3)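 Cells were grown […] with 10% FBS, glutamax, NEAA and pen/strep at 37 °C, 5% CO2. Media were DMEM for RPE-1, HepG2 and BJ (BJ plus 10 ng/ml bFGF), F-12K for PC3, and IMDM for K562/HL-60. Cells were seeded at 500 per well and dosed from DMSO at 12 concentrations, 40 µM to 1 nM, in triplicate. After 48 h, intracellular ATP was read by luminescence. ED50 was obtained by variable-slope nonlinear regression.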

[11] = system: Pseudomonas aeruginosa; test: Antibacterial activity against Pseudomonas aeruginosa ATCC 9027 after 48 hrs by microdilution assay; type: functional; details: ATCC 9027, 48 h; summary of the method: as §1
[12] = system: HL-60; test: Cytotoxicity against human HL60 cells assessed as reduction in cell viability after 48 hrs by ATPlite-based luminescent assay; details: HL-60, 48 h; summary of the method: as §3
[13] = system: Klebsiella pneumoniae; test: Antibacterial activity against Klebsiella pneumoniae HK14368/08 clinical isolate after 24 hrs by microdilution assay; type: functional; details: HK14368/08, 24 h
[14] = system: HL-60; test: Induction of apoptosis in human HL60 cells assessed as caspase 3/7 activity after 24 hrs by caspase-glo luminescent assay; type: cell-based; details: HL-60, 24 h; summary of the method: as §2
[15] = system: K562; test: Cytotoxicity against human K562 cells assessed as reduction in cell viability after 48 hrs by ATPlite-based luminescent assay; details: K562, 48 h; summary of the method: as §3
[16] = system: MCF7; test: Cytotoxicity against human MCF7 cells assessed as reduction in cell viability after 48 hrs by ATPlite-based luminescent assay; details: MCF7, 48 h
[17] = system: Enterococcus sp.; test: Antibacterial activity against Enterococcus sp. HK14365/08 clinical isolate after 24 hrs by microdilution assay; type: functional; details: HK14365/08, 24 h
[18] = system: Klebsiella pneumoniae; test: Antibacterial activity against Klebsiella pneumoniae HK11750/08 clinical isolate after 24 hrs by microdilution assay; type: functional; details: HK11750/08, 24 h
[19] = system: Escherichia coli; test: Antibacterial activity against Escherichia coli ATCC 8739 after 24 hrs by microdilution assay; type: functional; details: ATCC 8739, 24 h; summary of the method: as §1
[20] = system: Enterococcus sp.; test: Antibacterial activity against Enterococcus sp. HK14365/08 clinical isolate after 48 hrs by microdilution assay; type: functional; details: HK14365/08, 48 h
[21] = system: PC-3; test: Induction of apoptosis in human PC3 cells assessed as caspase 3/7 activity after 24 hrs by caspase-glo luminescent assay; type: cell-based; details: PC-3, 24 h; summary of the method: as §2
[22] = system: Staphylococcus aureus; test: Antibacterial activity against methicillin-resistant Staphylococcus aureus HK5996/08 clinical isolate after 48 hrs by microdilution assay; type: functional; details: HK5996/08, 48 h
[23] = system: Staphylococcus aureus; test: Antibacterial activity against Staphylococcus aureus ATCC 6538 after 24 hrs by microdilution assay; type: functional; details: ATCC 6538, 24 h
[24] = system: HepG2; test: Cytotoxicity against human HepG2 cells assessed as reduction in cell viability after 48 hrs by ATPlite-based luminescent assay; details: HepG2, 48 h; summary of the method: as §3
[25] = system: K562; test: Induction of apoptosis in human K562 cells assessed as caspase 3/7 activity after 24 hrs by caspase-glo luminescent assay; type: cell-based; details: K562, 24 h; summary of the method: as §2
[26] = system: HepG2; test: Induction of apoptosis in human HepG2 cells assessed as caspase 3/7 activity after 24 hrs by caspase-glo luminescent assay; type: cell-based; details: HepG2, 24 h; summary of the method: as §2
[27] = system: BJ; test: Cytotoxicity against human BJ cells assessed as reduction in cell viability after 48 hrs by ATPlite-based luminescent assay; summary of the method: as §3
[28] = system: PC-3; test: Cytotoxicity against human PC3 cells assessed as reduction in cell viability after 48 hrs by ATPlite-based luminescent assay; details: PC-3, 48 h; summary of the method: as §3

Row | SMILES | MIC95 [1] [µM] | MIC95 [2] [µM] | MIC95 [3] [µM] | MIC95 [4] [µM] | MIC95 [5] [µM] | IC50 [6] [µM] | MIC95 [7] [µM] | MIC95 [8] [µM] | MIC95 [9] [µM] | IC50 [10] [µM] | MIC95 [11] [µM] | IC50 [12] [µM] | MIC95 [13] [µM] | IC50 [14] [µM] | IC50 [15] [µM] | IC50 [16] [µM] | MIC95 [17] [µM] | MIC95 [18] [µM] | MIC95 [19] [µM] | MIC95 [20] [µM] | further results
1 | COc1cc(OC)c(C2=C(c3ccc(OC)c(OC)c3OC)COC2=O)c(OC)c1 | > 500 | > 500 | 125 (≈ 52.1 µg/mL) | > 500 | 125 (≈ 52.1 µg/mL) | > 40 | 31.2 (≈ 13 µg/mL) | > 500 | 62.5 (≈ 26 µg/mL) | > 40 | > 500 | > 40 | > 500 | > 40 | 22.8 | > 40 | > 500 | > 500 | > 500 | > 500 | IC50 [21]: > 40 µM; MIC95 [22]: 62.5 µM (≈ 26 µg/mL); MIC95 [23]: 31.2 µM (≈ 13 µg/mL); IC50 [24]: > 40 µM; IC50 [25]: > 40 µM; IC50 [26]: > 40 µM; IC50 [27]: > 40 µM; IC50 [28]: > 40 µM
2 | COc1ccc(C2=C(c3ccc(Br)cc3)C(=O)OC2)cc1 | > 1000 | > 1000 | 1000 (≈ 345 µg/mL) | > 1000 | > 1000 | 56.4 | > 1000 | > 1000 | > 1000 | 3.35 | > 1000 | 0.83 | > 1000 | 2.18 | 0.53 | 14.3 | > 1000 | > 1000 | > 1000 | > 1000 | IC50 [21]: > 40 µM; MIC95 [22]: > 1000 µM; MIC95 [23]: > 1000 µM; IC50 [24]: > 40 µM; IC50 [25]: > 40 µM; IC50 [26]: > 40 µM; IC50 [27]: > 40 µM; IC50 [28]: > 40 µM
3 | O=C1OCC(c2ccc3c(c2)OCO3)=C1c1ccc2c(c1)OCO2 | > 125 | > 125 | > 125 | > 125 | > 125 | > 40 | > 125 | > 125 | > 125 | 35.5 | > 125 | 17.4 | > 125 | > 40 | 16 | > 40 | > 125 | > 125 | > 125 | > 125 | IC50 [21]: > 40 µM; MIC95 [22]: > 125 µM; MIC95 [23]: > 125 µM; IC50 [24]: > 40 µM; IC50 [25]: > 40 µM; IC50 [26]: > 40 µM; IC50 [27]: > 40 µM; IC50 [28]: > 40 µM

From ChEMBL document CHEMBL4251593, “Nontoxic combretafuranone analogues with high in vitro antibacterial activity” (Eur J Med Chem, 2018)
